Assay results reported in PMC5647210 (Cancer immunology, immunotherapy : CII, 2017).

Columns and labels:
HLA-A2 = settings: thermal denaturation of peptide-HLA-A2 complexes; cited from earlier work
HCV1406 TCR = test: Surface plasmon resonance TCR-pMHC binding; settings: authors' ranges based on SPR KD
[1] = test system: HCV1406 TCR-transduced T-cells; test: Degranulation CD107a assay; type: cell-based, human; settings: T2 cells pulsed with 10 μg/mL peptide, 1:1 co-culture, flow cytometry
[2] = test system: HCV1406 TCR-transduced T-cells; test: IFNγ release at high, intermediate and low antigen density; type: cell-based, human; settings: peptide-loaded HepG2 cells, 18 hr, ELISA
Procedure, shortened: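 Normal-donor PBL transduced with HCV1406 TCR, CD34-enriched and split into CD4+/CD8+ by immunomagnetic selection. HepG2 targets either peptide-pulsed for 2 h or transduced with NS3:1406–1415 minigene–GFP vectors and sorted for high uniform GFP. Co-culture 1:1, 37 °C, 18 h. IFNγ from 1x105 T-cells measured by ELISA in triplicate (mean, SD). CD4+ vs CD8+ compared by unequal-variance two-sample t-tests.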

KLLALGINAV [V1408L]
Tm of peptide-HLA-A2 (HLA-A2): 61 °C | affinity category of TCR-pMHC interaction compared to WT (HCV1406 TCR): moderate affinity

KLVALGVNAV [I1412V]
affinity category of TCR-pMHC interaction compared to WT (HCV1406 TCR): moderate affinity | degranulation (surface CD107a) of CD4^+ TCR-transduced T-cells [1]: blunted compared to WT, I1412L, and V1408L

KLVALGLNAV [I1412L]
affinity category of TCR-pMHC interaction compared to WT (HCV1406 TCR): moderate affinity

KLVALGNNAV [I1412N]
Tm of peptide-HLA-A2 (HLA-A2): 59 °C | affinity category of TCR-pMHC interaction compared to WT (HCV1406 TCR): low affinity

KLTALGINAV [V1408T]
Tm of peptide-HLA-A2 (HLA-A2): 69 °C | affinity category of TCR-pMHC interaction compared to WT (HCV1406 TCR): moderate affinity | degranulation (surface CD107a) of CD4^+ TCR-transduced T-cells [1]: blunted compared to WT, I1412L, and V1408L

KLVALGINAV [WT]
Tm of peptide-HLA-A2 (HLA-A2): 64 °C | IFNγ secretion by CD8^+ T-cells, intermediate antigen density [2]: strong recognition
